Data set [1] has as its target T1, Adenosine receptor A1 (Rattus norvegicus) (UniProt P25099).
T1 sequence (whole entry): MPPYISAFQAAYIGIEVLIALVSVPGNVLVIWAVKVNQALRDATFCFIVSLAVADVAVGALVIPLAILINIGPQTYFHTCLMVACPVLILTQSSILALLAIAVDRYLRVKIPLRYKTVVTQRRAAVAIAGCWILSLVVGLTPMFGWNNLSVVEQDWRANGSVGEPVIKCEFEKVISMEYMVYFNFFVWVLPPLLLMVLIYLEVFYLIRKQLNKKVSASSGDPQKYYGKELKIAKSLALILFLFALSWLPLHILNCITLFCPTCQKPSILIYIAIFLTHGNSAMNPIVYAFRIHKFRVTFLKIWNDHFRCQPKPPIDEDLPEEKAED
Put plainly: Ratio between solubility and Ki for A1 adenosine receptor.

In data set [2] the target is T2, Adenosine receptor A2a (Rattus norvegicus, UniProt P30543). Nature of the data set: (§1) Binding affinity against adenosine A2A receptor in rat striatal membrane preparations using [3H]CGS-21680 at 10 uM. It is filed as cell membranes, Striatum.
T2 sequence (P30543 whole entry): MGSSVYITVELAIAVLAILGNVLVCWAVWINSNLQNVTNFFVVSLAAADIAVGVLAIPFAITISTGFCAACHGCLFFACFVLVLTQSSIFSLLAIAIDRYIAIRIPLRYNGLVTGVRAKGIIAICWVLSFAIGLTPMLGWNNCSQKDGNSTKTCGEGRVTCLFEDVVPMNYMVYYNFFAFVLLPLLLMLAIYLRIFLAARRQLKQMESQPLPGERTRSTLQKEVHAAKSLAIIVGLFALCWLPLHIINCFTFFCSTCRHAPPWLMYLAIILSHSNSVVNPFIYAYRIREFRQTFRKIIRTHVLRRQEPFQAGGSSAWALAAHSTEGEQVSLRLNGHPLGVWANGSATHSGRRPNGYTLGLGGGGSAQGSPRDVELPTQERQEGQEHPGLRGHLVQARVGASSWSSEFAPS
The next data set concerns the target T3, Adenosine receptor A1 (Rattus norvegicus, UniProt P25099).
T3 sequence (P25099 whole entry): T1 sequence (whole entry)
Nature of the data set: Tested for its binding affinity at adenosine A1 receptor in rat brain cortical membrane preparations using [3H]CCPA as a radioligand. The data set is classed as cell membranes. The essentials: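 Rat brain cortical membranes, A1 agonist radioligand [3H]CCPA at 0.5 nM. Compounds dissolved in DMSO, diluted into aqueous buffer, tested at 5-7 concentrations in triplicate, at least three separate experiments.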

Data set [3] is described as follows: Solubility determined in […]-hydrochloride buffer at pH 7.4. As to conditions: in the assay text read “50 mM” for “50 nM”. It is filed as physicochemical. In outline:
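10 mM DMSO solution diluted 1:100 into 50 mM TRIS-HCl pH 7.4 (1% DMSO), shaken overnight at room temperature to equilibrium, centrifuged at 1000g, supernatant filtered through cotton. Dilutions analysed by HPLC with UV detection, concentration from calibration curves.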

The target of data set [4] is Adenosine receptor A2a (Rattus norvegicus) (UniProt P30543). Put plainly: Binding affinity against adenosine A2A receptor in rat striatal membrane preparations at 30 uM. It is filed as cell membranes. As to conditions: Striatum. In outline:
(§2)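 Rat striatal membranes, A2A-selective agonist [3H]CGS21680 at 5 nM. Compounds dissolved in DMSO, diluted into aqueous buffer. Value given as percent inhibition of radioligand binding at the single stated concentration.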

Data set [5] concerns the target T2, Adenosine receptor A2a. Nature of the data set: Binding affinity at adenosine A2A receptor in rat striatal membrane preparations using [3H]CGS-21680 at a 30 uM. The data set is classed as cell membranes, Striatum.
The target in data set [6] is Adenosine receptor A2a (Rattus norvegicus) (UniProt P30543). Described as §1. The data set is classed as cell membranes. The following applies: Striatum. In outline: as §2
Chain of Adenosine receptor A2a (Rattus norvegicus) (P30543 whole entry): as above
The target in data set [7] is T1, Adenosine receptor A1 (Rattus norvegicus). Put plainly: Binding affinity against adenosine A1 receptor in rat brain cortical membrane preparations using [3H]CCPA at 30 uM. It is filed as cell membranes. In outline:
(§3)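 Rat brain cortical membranes with [3H]CCPA (0.5 nM) as A1 radioligand. Compounds from DMSO stock diluted into aqueous buffer. Value given as percent inhibition of specific radioligand binding at the single stated concentration.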

The target of data set [8] is Adenosine receptor A2a (Rattus norvegicus) (UniProt P30543). Nature of the data set: Binding affinity against adenosine A2A receptor in rat striatal membrane preparations using [3H]CGS-21680 at 30 uM. The data set is classed as cell membranes. The following applies: Striatum. In outline: as §2
In data set [9] the target is Adenosine receptor A1 (Homo sapiens) (UniProt P30542). Nature of the data set: Binding affinity against adenosine A1 receptor expressed in CHO cells using [3H]CCPA.
Chain of Adenosine receptor A1 (Homo sapiens) (P30542 whole entry, looked up): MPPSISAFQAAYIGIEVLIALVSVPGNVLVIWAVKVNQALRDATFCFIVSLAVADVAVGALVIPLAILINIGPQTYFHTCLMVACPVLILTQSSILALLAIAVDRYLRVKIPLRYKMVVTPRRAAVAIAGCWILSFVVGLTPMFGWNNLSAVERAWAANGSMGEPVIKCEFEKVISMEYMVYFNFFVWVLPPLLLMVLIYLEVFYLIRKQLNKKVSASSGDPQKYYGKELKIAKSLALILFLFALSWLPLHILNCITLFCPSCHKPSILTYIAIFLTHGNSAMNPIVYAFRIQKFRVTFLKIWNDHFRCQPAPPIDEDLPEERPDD
The target of data set [10] is Adenosine receptor A2a (Rattus norvegicus) (UniProt P30543). Nature of the data set: Binding affinity against adenosine A2A receptor in rat striatal membrane preparations at 10 uM. The data set is classed as cell membranes. The following applies: Striatum. In outline: as §2
Data set [11] deals with T1, Adenosine receptor A1 (Rattus norvegicus). Nature of the data set: Binding affinity against adenosine A1 receptor in rat brain cortical membrane preparations using [3H]CCPA at 100 uM. It is filed as cell membranes. In outline: as §3
Data set [12] shares this target. Put plainly: Binding affinity against adenosine A1 receptor in rat brain cortical membrane preparations using [3H]CCPA. The data set is classed as cell membranes. As to conditions: concentration not given here. The essentials:
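Rat brain cortical membranes, A1 agonist radioligand [3H]CCPA at 0.5 nM. Compounds dissolved in DMSO, diluted into aqueous buffer, tested at 5-7 concentrations in triplicate, at least three separate experiments. IC50 from nonlinear curve fitting, converted to Ki with Cheng-Prusoff using KD 0.2 nM.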

Data set [13] deals with Adenosine receptor A2a (Rattus norvegicus) (UniProt P30543). Put plainly: Binding affinity against adenosine A2A receptor in rat striatal membrane preparations using [3H]CGS-21680 at 1 uM. It is filed as cell membranes. The following applies: Striatum. The essentials:
as §2

For data set [14] the target is unchanged. Nature of the data set: Binding affinity against adenosine A2A receptor in rat striatal membrane preparations using [3H]CGS-21680 at 3 uM. The data set is classed as cell membranes. As to conditions: Striatum. The essentials:
as §2

We go through 29 compounds from ChEMBL document CHEMBL1133538, “7-Deazaadenines bearing polar substituents: structure-activity relationships of new A(1) and A(3) adenosine receptor antagonists” (J Med Chem, 2000).

In brackets after ≈: the same amount, converted by molar mass.

A word on the Ki: it is a dissociation constant, usually derived from enzyme kinetics or from competition with a known ligand. One may read the solubility as how much of the substance goes into solution per volume. Low readings indicate a poorly soluble substance, high ones a readily soluble substance. As usually defined, the inhibition is the share of the control response that was lost under treatment. High values mean strong suppression, low ones little suppression.

Regarding `C[C@H](c1ccccc1)n1c2ccccc2c2c(N)nc(-c3ccncc3)nc21`, the Ratio in data set [1] turned out to be 142. Further, the Ki on Adenosine receptor A2a [2] was determined as 1850 nM; on Adenosine receptor A1, 21 nM. In data set [3], the concentration in solution (solubility) came to 3 µM (≈ 1.1 µg/mL).

`C[C@@H](c1ccccc1)n1c2c(c3c(N)nc(-c4ccccn4)nc31)CCCC2` registered a Ki at Adenosine receptor A1 of 12500 nM. The compound further showed an inhibition in data set [4] of 38%.

For `Cc1c(C)n([C@H](C)c2ccccc2)c2nc(-c3ccco3)nc(N)c12`, the Ki came to 16 nM on Adenosine receptor A1 and 490 nM at Adenosine receptor A2a [5].

At Adenosine receptor A1, `C[C@H](c1ccccc1)n1c2c(c3c(N)nc(-c4cccnc4)nc31)CCCC2` showed a Ki of 1300 nM. The same compound showed an inhibition in [4] of 46%.

Consider `Cc1c(C)n([C@H](C)c2ccccc2)c2nc(-c3cc[n+]([O-])cc3)nc(N)c12`, for which the Ki came to 490 nM at Adenosine receptor A1 and 5900 nM on Adenosine receptor A2a [5].

In data set [6], `Cc1nc2nc(-c3ccccc3)[nH]c(N[C@H](C)c3ccccc3)c-2c1C` gave an inhibition of 23%.

For the compound `Cc1c(C)n([C@H](C)c2ccccc2)c2nc(-c3ccccc3)nc(NC3CCCC3)c12`, the inhibition in [7] came to 41%; in data set [8], 19%.

Consider `Cc1c(C)n([C@H](C)c2ccccc2)c2nc(-c3ccncc3)nc(N)c12`, for which the Ki in [9] was 8.8 nM; on Adenosine receptor A1, 46 nM; at Adenosine receptor A2a [5], 1300 nM.

`Cc1[nH]c2nc(C(C)c3ccccc3)nc(N)c2c1C` (stereo unspecified) displayed an inhibition in [6] of 10%. This compound had a Ki on Adenosine receptor A1 of 6840 nM.

As to `C[C@H](c1ccccc1)n1c2ccccc2c2c(N)nc(-c3cccnc3)nc21`, the inhibition in data set [6] is 47%. For the same compound, at Adenosine receptor A1, the inhibition constant (Ki) is 92 nM.

In [8], `Cc1c(C)n([C@H](C)c2ccccc2)c2nc(-c3ccccc3)nc(NCCN)c12` showed an inhibition of 2%. Moreover, the Ratio in data set [1] amounted to 7. In addition, the Ki on Adenosine receptor A1 is 3580 nM. This compound came in with a solubility in data set [3] of 24.2 µM (≈ 9.33 µg/mL).

For `COc1ccccc1-c1nc(N)c2c(C)c(C)n([C@H](C)c3ccccc3)c2n1`, the inhibition in [7] is 38%; in data set [8], 14%.

Turning to `Cc1c(C)n([C@H](C)c2ccccc2)c2nc(-c3ccccc3)nc(N)c12`, on Adenosine receptor A2a [2], the affinity, expressed as Ki, was 3710 nM.

Compound `CCC(CO)Nc1nc(-c2ccc(Cl)cc2)nc2c1c(C)c(C)n2[C@H](C)c1ccccc1` (stereo partly specified) registered an inhibition in [8] of 36%. For the same compound, the Ratio in data set [1] is 4. The affinity at Adenosine receptor A1, expressed as Ki, was 2600 nM. In data set [3], this compound showed a solubility of 11.2 µM (≈ 5.03 µg/mL).

On to `Cc1c(C)n([C@H](C)c2ccccc2)c2nc(C(C)c3ccccc3)nc(N)c12` (stereo partly specified), for which the inhibition came to 33% in [7] and 38% in [8].

Regarding `Nc1nc(-c2ccncc2)nc2c1c1c(n2-c2ccccc2)CCCC1`, the affinity at Adenosine receptor A1, expressed as Ki, was 600 nM. Also, in [10], the inhibition worked out at 28%.

`Nc1nc(-c2ccccn2)nc2c1c1c(n2-c2ccccc2)CCCC1` came in with an inhibition in data set [8] of 42%. The same compound displayed an inhibition constant (Ki) on Adenosine receptor A1 of 8900 nM.

Regarding `Cc1c(C)n([C@H](C)c2ccccc2)c2nc(-c3cccs3)nc(N)c12`, the Ki worked out at 19 nM on Adenosine receptor A1 and 5400 nM on Adenosine receptor A2a [5].

In turn, `Nc1nc(-c2cccnc2)nc2c1c1c(n2-c2ccccc2)CCCC1` registered an inhibition in data set [8] of 44%.

As for `Cc1c(C)n([C@H](C)c2ccccc2)c2nc(-c3cccnc3)nc(N)c12`, the inhibition in data set [8] is 3%; in data set [11] it was 35%.

As for `Cc1c(C)n([C@H](C)c2ccccc2)c2nc(-c3ccccc3O)nc(N)c12`, the inhibition in [8] stood at 46%. Further, the Ki at Adenosine receptor A1 was 240 nM.

Turning to `C[C@@H](c1ccccc1)n1c2c(c3c(N)nc(-c4ccncc4)nc31)CCCC2`, the inhibition in data set [12] stood at 8%; in data set [4], 2%.

On to `C[C@H](c1ccccc1)n1c2c(c3c(N)nc(-c4cc[n+]([O-])cc4)nc31)CCCC2`, for which the Ki on Adenosine receptor A1 is 1850 nM. Also, the inhibition in data set [4] worked out at 50%.

Consider `Cc1c(C)n([C@H](C)c2ccccc2)c2nc(-c3ccccn3)nc(N)c12`, for which, in data set [8], the inhibition was 43%. Further, the Ki at Adenosine receptor A1 came to 2100 nM.

`Cc1c(C)n([C@H](C)c2ccccc2)c2nc(-c3ccccc3)nc(N[C@@H](C)c3ccccc3)c12` displayed an inhibition in data set [8] of 26%. At Adenosine receptor A1, this compound gave a Ki of 18300 nM.

Regarding `C[C@@H](c1ccccc1)n1c2ccccc2c2c(N)nc(-c3ccccn3)nc21`, the Ratio in data set [1] worked out at 9. This compound registered an inhibition in data set [13] of 6%. For the same compound, the affinity at Adenosine receptor A1, expressed as Ki, was 540 nM. The solubility in data set [3] is 5 µM (≈ 1.83 µg/mL).

Regarding `C[C@H](c1ccccc1)n1c2ccccc2c2c(N)nc(-c3cccs3)nc21`, the inhibition in [14] amounted to 32%. At Adenosine receptor A1, this compound gave a Ki of 36 nM.

Compound `CCC(CO)Nc1nc(-c2ccccc2)nc2c1c(C)c(C)n2C1CCCC1` (stereo unspecified) displayed an inhibition in data set [8] of 22%. Also, the Ratio in data set [1] was determined as 11. The compound also came in with a Ki on Adenosine receptor A1 of 1240 nM. Moreover, the concentration in solution in [3] (solubility) was 13.2 µM (≈ 5 µg/mL).

For `Cc1c(C)n([C@H](C)c2ccccc2)c2nc(-c3cnccn3)nc(N)c12`, the figures for the Ki at Adenosine receptor A1 and at Adenosine receptor A2a [5] were 560 nM and 6600 nM, respectively.
